Active and inactive are the calls of the source. The rule behind the calls is not given here.
Experiments:
[1] = Volume of distribution at steady state in Swiss albino mouse at 3 mg/kg, iv; format: ADME, organism-based; parameters: dose 3 mg/kg, route intravenous; details: in vivo, read-out: Vdss
Method in brief: (§1)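 Mouse PK after single intravenous or oral dose; n = 3 mice per time point. Parameters reported: T1/2, Cmax, AUClast, Vss and CL for iv; Tmax, Cmax, AUClast and %F for po. One iv formulation given is 7.5% v/v N-methyl pyrrolidone with 20% cremophor EL in water.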

[2] = AUClast in Swiss albino mouse at 3 mg/kg, po; format: ADME, organism-based; parameters: time 0 - last, dose 3 mg/kg, route oral; details: plasma; method in brief: as §1
[3] = Half life in Swiss albino mouse at 3 mg/kg, iv; format: ADME, organism-based; parameters: dose 3 mg/kg, route intravenous; details: in vivo; method in brief: as §1
[4] = Tmax in Swiss albino mouse at 3 mg/kg, po; format: ADME, organism-based; parameters: dose 3 mg/kg, route oral; details: in vivo; method in brief: as §1
[5] = Cmax in Swiss albino mouse at 3 mg/kg, po; format: ADME, organism-based; parameters: dose 3 mg/kg, route oral; details: in vivo; method in brief: as §1
[6] = test system: Mus musculus; experiment: Oral bioavailability in Swiss albino mouse at 3 mg/kg; format: ADME, organism-based; details: in vivo; method in brief: as §1
[7] = Clearance in Swiss albino mouse at 3 mg/kg, iv; format: ADME, organism-based; parameters: dose 3 mg/kg, route intravenous; details: in vivo; method in brief: as §1
[8] = AUClast in Swiss albino mouse at 3 mg/kg, iv; format: ADME, organism-based; parameters: time 0 - last, dose 3 mg/kg, route intravenous; details: plasma; method in brief: as §1
[9] = Cmax in Swiss albino mouse at 3 mg/kg, iv; format: ADME, organism-based; parameters: dose 3 mg/kg, route intravenous; details: in vivo; method in brief: as §1
[10] = Cmax in Swiss albino mouse at 1 mg/kg, iv; format: ADME, organism-based; parameters: dose 1 mg/kg, route intravenous; details: in vivo; method in brief: as §1
[11] = Volume of distribution at steady state in Swiss albino mouse at 1 mg/kg, iv; format: ADME, organism-based; parameters: dose 1 mg/kg, route intravenous; details: in vivo, read-out: Vdss; method in brief: as §1
[12] = Clearance in Swiss albino mouse at 1 mg/kg, iv; format: ADME, organism-based; parameters: dose 1 mg/kg, route intravenous; details: in vivo; method in brief: as §1
[13] = Cmax in Swiss albino mouse at 10 mg/kg, po; format: ADME, organism-based; parameters: dose 10 mg/kg, route oral; details: in vivo; method in brief: as §1
[14] = Tmax in Swiss albino mouse at 10 mg/kg, po; format: ADME, organism-based; parameters: dose 10 mg/kg, route oral; details: in vivo; method in brief: as §1
[15] = AUClast in Swiss albino mouse at 10 mg/kg, po; format: ADME, organism-based; parameters: time 0 - last, dose 10 mg/kg, route oral; details: plasma; method in brief: as §1
[16] = test system: Mus musculus; experiment: Oral bioavailability in Swiss albino mouse at 10 mg/kg; format: ADME, organism-based; details: in vivo; method in brief: as §1
[17] = AUClast in Swiss albino mouse at 1 mg/kg, iv; format: ADME, organism-based; parameters: dose 1 mg/kg, route intravenous, time 0 - last; details: plasma; method in brief: as §1
[18] = Half life in Swiss albino mouse at 1 mg/kg, iv; format: ADME, organism-based; parameters: dose 1 mg/kg, route intravenous; details: in vivo; method in brief: as §1
[19] = target: T1, Tyrosine-protein kinase Mer (Homo sapiens) (UniProt Q12866); details: A549, 50 to 300 nM
T1 sequence (whole entry): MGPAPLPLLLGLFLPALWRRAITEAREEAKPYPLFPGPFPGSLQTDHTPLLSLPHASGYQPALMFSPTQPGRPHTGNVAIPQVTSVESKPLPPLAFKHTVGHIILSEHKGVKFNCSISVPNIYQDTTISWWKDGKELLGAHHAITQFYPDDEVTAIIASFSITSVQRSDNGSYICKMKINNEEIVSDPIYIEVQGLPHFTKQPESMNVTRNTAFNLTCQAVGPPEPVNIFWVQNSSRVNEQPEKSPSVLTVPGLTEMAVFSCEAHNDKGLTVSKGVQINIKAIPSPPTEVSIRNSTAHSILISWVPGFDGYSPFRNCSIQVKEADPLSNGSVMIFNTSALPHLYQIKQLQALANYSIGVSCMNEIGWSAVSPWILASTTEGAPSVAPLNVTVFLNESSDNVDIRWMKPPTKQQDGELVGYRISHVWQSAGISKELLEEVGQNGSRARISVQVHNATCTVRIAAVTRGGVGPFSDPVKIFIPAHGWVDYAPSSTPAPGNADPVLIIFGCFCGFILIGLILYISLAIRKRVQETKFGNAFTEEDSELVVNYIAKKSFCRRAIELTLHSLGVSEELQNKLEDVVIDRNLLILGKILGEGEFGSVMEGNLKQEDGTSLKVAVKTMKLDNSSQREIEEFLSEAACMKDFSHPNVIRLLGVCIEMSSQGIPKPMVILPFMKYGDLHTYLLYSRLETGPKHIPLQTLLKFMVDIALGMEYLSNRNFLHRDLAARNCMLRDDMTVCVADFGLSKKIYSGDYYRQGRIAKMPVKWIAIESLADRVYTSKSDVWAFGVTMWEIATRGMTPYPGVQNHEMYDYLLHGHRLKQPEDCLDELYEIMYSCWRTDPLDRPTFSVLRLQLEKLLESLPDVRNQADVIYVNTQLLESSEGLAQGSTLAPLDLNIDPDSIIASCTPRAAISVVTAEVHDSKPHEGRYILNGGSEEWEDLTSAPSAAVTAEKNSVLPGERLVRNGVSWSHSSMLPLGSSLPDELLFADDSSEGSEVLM

[20] = target: Receptor-type tyrosine-protein kinase FLT3 (Homo sapiens) (UniProt P36888); details: MOLM-14, 10 to 50 nM
Chain of Receptor-type tyrosine-protein kinase FLT3 (Homo sapiens) (P36888 whole entry): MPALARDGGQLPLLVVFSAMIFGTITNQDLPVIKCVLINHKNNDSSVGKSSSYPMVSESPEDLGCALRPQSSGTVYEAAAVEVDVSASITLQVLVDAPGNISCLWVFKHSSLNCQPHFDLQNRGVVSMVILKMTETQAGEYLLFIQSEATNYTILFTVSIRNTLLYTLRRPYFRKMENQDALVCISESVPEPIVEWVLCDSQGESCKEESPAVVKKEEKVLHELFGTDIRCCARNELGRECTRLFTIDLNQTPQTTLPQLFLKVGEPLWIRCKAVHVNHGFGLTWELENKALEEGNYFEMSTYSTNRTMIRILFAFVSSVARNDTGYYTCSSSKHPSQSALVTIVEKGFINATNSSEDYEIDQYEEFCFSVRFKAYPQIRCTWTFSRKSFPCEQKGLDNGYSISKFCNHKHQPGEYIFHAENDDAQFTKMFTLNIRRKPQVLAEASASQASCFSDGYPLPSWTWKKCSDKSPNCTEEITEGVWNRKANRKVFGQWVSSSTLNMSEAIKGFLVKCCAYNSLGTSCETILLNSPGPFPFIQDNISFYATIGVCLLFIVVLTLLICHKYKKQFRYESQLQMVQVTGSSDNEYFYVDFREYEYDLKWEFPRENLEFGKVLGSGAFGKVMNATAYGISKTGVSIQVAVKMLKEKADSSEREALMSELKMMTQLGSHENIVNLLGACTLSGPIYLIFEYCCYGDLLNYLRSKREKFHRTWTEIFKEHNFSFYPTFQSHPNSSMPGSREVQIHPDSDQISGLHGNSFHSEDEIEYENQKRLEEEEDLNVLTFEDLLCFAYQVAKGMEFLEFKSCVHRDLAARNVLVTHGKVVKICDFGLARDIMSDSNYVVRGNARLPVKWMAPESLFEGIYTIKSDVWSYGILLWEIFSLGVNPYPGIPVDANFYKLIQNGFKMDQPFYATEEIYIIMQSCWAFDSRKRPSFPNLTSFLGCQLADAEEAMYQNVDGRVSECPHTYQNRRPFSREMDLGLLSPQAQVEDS

[21] = target: Hepatocyte growth factor receptor (Homo sapiens, UniProt P08581); experiment: Inhibition of Met (unknown origin) by Off-chip Mobility Shift Assay
Chain of Hepatocyte growth factor receptor (P08581 whole entry): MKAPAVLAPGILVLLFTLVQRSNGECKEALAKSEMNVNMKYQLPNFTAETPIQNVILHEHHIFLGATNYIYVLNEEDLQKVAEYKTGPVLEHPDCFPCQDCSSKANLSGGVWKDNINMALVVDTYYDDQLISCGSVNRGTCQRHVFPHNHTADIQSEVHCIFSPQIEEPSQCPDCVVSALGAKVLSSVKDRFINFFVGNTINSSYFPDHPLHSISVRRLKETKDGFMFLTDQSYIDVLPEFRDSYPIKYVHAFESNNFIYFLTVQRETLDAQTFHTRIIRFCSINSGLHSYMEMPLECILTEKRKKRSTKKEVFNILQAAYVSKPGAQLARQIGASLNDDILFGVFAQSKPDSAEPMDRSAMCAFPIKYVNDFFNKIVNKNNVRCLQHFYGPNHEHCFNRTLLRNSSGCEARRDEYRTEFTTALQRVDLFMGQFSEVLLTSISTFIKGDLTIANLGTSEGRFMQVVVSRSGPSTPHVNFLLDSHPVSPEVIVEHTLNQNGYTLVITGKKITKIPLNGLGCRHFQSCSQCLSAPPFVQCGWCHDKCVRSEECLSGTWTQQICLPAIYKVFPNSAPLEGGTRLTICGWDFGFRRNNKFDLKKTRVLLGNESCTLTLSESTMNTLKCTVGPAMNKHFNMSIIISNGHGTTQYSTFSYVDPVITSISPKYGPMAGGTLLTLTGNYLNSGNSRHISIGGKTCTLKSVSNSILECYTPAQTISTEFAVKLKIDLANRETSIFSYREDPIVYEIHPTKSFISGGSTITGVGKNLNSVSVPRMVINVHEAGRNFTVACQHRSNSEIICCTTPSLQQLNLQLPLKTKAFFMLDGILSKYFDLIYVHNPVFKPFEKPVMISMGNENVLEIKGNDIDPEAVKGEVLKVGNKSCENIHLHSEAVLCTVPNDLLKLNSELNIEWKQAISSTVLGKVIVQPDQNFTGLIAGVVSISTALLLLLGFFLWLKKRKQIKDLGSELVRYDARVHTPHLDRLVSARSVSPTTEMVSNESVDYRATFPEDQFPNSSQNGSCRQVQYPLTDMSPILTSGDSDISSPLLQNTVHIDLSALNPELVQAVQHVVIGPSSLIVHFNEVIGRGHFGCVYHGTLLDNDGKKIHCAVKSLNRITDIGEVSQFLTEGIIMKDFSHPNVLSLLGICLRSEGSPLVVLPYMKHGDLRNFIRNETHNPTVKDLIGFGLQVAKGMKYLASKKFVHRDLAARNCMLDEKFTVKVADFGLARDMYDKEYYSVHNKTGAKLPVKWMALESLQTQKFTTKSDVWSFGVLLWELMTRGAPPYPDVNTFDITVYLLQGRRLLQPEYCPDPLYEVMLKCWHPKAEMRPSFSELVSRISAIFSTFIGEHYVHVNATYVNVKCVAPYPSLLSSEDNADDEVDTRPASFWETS
Method in brief: (§2)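 Kinase panel run in duplicate using a microcapillary electrophoresis (mobility shift) assay. Screening concentration was 100 nM. IC50 values were then determined at each kinase's ATP Km.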

[22] = target: STE20-like serine/threonine-protein kinase (Homo sapiens, UniProt Q9H2G2); experiment: Inhibition of SLK (unknown origin) by Off-chip Mobility Shift Assay; method in brief: as §2
Chain of STE20-like serine/threonine-protein kinase (Q9H2G2 whole entry): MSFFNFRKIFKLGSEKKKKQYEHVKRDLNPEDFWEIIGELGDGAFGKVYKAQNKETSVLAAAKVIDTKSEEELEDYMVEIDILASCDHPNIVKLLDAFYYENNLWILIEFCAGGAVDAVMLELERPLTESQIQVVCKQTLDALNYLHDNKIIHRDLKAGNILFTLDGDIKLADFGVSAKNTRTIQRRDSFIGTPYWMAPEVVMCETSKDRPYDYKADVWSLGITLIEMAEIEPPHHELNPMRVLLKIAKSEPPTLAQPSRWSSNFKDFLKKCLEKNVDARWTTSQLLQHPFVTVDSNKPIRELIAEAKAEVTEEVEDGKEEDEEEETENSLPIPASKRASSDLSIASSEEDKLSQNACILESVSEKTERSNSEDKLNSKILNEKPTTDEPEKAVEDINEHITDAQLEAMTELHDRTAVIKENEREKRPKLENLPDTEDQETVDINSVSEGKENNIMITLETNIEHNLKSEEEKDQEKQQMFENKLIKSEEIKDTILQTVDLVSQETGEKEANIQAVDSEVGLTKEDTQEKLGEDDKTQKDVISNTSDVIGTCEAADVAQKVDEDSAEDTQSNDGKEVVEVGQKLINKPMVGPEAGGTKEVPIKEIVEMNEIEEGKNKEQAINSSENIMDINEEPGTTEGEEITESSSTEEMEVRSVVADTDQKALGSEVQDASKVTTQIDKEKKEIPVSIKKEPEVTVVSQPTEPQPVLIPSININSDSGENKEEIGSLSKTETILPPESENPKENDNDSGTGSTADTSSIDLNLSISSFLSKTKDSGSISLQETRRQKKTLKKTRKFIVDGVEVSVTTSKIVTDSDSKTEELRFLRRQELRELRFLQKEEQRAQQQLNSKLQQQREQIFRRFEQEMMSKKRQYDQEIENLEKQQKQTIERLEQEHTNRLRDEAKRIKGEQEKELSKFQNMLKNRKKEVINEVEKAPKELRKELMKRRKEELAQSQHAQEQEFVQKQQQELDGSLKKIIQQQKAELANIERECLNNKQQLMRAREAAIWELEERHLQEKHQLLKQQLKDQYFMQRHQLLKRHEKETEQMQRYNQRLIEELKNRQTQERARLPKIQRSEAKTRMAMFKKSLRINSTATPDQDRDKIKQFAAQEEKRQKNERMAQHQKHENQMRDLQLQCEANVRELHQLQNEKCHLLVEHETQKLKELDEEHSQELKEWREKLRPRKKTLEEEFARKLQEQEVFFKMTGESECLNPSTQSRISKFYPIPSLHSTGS

[23] = target: T2, NUAK family SNF1-like kinase 1 (Homo sapiens, UniProt O60285); experiment: Inhibition of Nuak1 (unknown origin) by Off-chip Mobility Shift Assay; method in brief: as §2
T2 sequence (O60285 whole entry): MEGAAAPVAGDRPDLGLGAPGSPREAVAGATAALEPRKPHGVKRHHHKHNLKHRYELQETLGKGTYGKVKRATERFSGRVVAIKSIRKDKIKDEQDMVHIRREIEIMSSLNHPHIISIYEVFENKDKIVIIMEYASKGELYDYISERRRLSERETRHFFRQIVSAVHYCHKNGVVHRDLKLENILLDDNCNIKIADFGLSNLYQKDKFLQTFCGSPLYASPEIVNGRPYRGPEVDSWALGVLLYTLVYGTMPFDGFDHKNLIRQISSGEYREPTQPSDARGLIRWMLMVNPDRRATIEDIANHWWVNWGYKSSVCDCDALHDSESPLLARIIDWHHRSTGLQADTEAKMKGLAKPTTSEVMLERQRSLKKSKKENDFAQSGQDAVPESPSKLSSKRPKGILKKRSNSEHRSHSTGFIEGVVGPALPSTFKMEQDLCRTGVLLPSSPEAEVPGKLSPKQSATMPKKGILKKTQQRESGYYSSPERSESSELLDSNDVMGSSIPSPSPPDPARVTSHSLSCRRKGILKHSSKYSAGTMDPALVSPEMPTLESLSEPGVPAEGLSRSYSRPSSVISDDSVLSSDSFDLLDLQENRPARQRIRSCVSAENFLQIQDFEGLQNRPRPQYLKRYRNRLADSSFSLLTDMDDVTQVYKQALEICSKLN

[24] = target: NT-3 growth factor receptor (Homo sapiens, UniProt Q16288); experiment: Inhibition of TRKC (unknown origin) by Off-chip Mobility Shift Assay; method in brief: as §2
Chain of NT-3 growth factor receptor (Q16288 whole entry): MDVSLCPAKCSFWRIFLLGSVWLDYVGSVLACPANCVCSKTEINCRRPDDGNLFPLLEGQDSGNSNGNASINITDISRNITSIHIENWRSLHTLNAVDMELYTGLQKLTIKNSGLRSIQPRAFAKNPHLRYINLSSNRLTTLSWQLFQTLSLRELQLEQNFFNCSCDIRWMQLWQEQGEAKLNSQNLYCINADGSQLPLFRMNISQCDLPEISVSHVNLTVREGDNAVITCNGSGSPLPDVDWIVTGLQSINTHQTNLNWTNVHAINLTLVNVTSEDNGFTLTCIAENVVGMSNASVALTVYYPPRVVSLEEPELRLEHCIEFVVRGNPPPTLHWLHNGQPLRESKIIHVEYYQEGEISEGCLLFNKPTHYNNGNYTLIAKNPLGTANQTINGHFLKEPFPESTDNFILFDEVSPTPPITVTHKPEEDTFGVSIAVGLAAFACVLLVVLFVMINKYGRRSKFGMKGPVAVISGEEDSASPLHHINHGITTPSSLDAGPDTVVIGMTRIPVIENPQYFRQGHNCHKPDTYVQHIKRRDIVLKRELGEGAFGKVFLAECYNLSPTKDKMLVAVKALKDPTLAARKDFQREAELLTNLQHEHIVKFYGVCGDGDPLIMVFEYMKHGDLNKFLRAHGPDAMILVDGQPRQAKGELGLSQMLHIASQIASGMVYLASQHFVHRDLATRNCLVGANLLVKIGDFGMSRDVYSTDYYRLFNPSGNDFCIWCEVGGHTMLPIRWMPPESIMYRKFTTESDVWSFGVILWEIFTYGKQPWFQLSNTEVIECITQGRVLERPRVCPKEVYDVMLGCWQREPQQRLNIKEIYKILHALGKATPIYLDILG

[25] = Plasma concentration in human 697 cells xenografted NOD.Cg-Prkdcscid Il2rgtm1Wjl/SzJ mouse at 3 mg/kg, po administered as single dose measured after 30 mins post dose; format: ADME, organism-based; parameters: dose 3 mg/kg, route oral
[26] = test system: 697; experiment: Inhibition of Mer phosphorylation in human 697 cells xenografted in NOD.Cg-Prkdcscid Il2rgtm1Wjl/SzJ mouse at 3 mg/kg, po administered as single dose measured after 30 mins post dose by densitometry relative to control; format: functional; details: Mus musculus, 697, 0.5 h
Method in brief: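 NSG mice received 2 × 10^6 697 B-ALL cells by tail-vein injection, with 14 days for engraftment. A single 3 mg/kg dose or saline vehicle (10 mL/kg) was given by oral gavage, and femurs were taken 30 min later. Marrow cells were held 10 min at room temperature in RPMI with 20% FBS and 240 μM pervanadate. Mer was then immunoprecipitated and p-Mer/total Mer quantified by Western densitometry; n = 6.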

[27] = test system: Plasma; experiment: Fraction unbound in plasma of human 697 cells xenografted NOD.Cg-Prkdcscid Il2rgtm1Wjl/SzJ mouse at 3 mg/kg, po administered as single dose measured after 30 mins post dose; format: ADME, organism-based; parameters: dose 3 mg/kg, route oral; details: in vivo, 0.5 h
[28] = target: Mast/stem cell growth factor receptor Kit (Homo sapiens, UniProt P10721); experiment: Inhibition of Kit (unknown origin) by Off-chip Mobility Shift Assay; method in brief: as §2
[29] = Plasma protein binding in human 697 cells xenografted NOD.Cg-Prkdcscid Il2rgtm1Wjl/SzJ mouse at 3 mg/kg, po administered as single dose measured after 30 mins post dose; format: ADME, organism-based; parameters: dose 3 mg/kg, route oral; details: read-out: PPB (converted)
Method in brief: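 Plasma protein binding was measured in mice, n = 3.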

[30] = Kinetic solubility of the compound in normal saline at pH 7.4; format: physicochemical; details: buffer

Row | Structure (SMILES) | Vd [1] [L/kg] | AUC(0-t) [2] [µM·h] | half-life [3] [min] | Tmax [4] [min] | Cmax [5] [nM] | F [6] [%] | clearance [7] [mL/min/kg] | AUC(0-t) [8] [µM·h] | Cmax [9] [nM] | also measured
1 | CN1CCN(S(=O)(=O)c2ccc(-c3cn([C@H]4CC[C@H](O)CC4)c4nc(NCCC5CC5)ncc34)c(F)c2)CC1 | 5.3 | 0.69 | 72 | 15 | 420 | 67 | 76 | 1 | 1200 | 
2 | CCCCNc1ncc2c(-c3ccc(S(=O)(=O)N4CCN(C)CC4)c(F)c3)cn([C@H]3CC[C@H](O)CC3)c2n1 |  |  |  |  |  |  |  |  |  | Cmax [10]: 400 nM; Vd [11]: 5.5 L/kg; clearance [12]: 103 mL/min/kg; Cmax [13]: 390 nM; Tmax [14]: 15 min; AUC(0-t) [15]: 0.66 µM·h; F [16]: 25%; AUC(0-t) [17]: 0.27 µM·h; half-life [18]: 48 min
3 | CCCCNc1ncc2c(-c3ccc(CN4CCN(C)CC4)cc3)cn([C@H]3CC[C@H](O)CC3)c2n1 [listing 1 of 2 here] |  |  |  |  |  |  |  |  |  | inhibition [19]: Active; inhibition [20]: Active
4 | CCCCNc1ncc2c(-c3ccc(S(=O)(=O)N4CCOCC4)cc3)nn([C@H]3CC[C@H](O)CC3)c2n1 | 0.43 | 0.01 | 138 | 30 | 13 | 0.3 | 30 | 3.3 | 16000 | 
5 | CCCCNc1ncc2c(-c3ccc(CN4CCN(C)CC4)cc3)cn([C@H]3CC[C@H](O)CC3)c2n1 [listing 2 of 2 here] | 2.3 | 9.2 | 228 | 30 | 1600 | 100 | 9.2 | 9.2 | 4100 | IC50 [21]: 364 nM; IC50 [22]: 6.14 nM; IC50 [23]: 7.97 nM; IC50 [24]: 4.38 nM; concentration at 0.5 h [25]: 1600 nM; inhibition in vivo at 3 mg/kg [26]: > 90%; Cp(f) [27]: 22 nM; IC50 [28]: 8.18 nM; fraction unbound at 0.5 h [29]: 0.014
6 | CCCCNc1ncc2c(-c3ccc(CN4CCN(C)CC4)cc3)cn([C@H]3CC[C@H](O)CC3)c2n1.Cl |  |  |  |  |  |  |  |  |  | Kinetic_solubility [30]: 38 µg/mL
7 | CCCCNc1ncc2c(-c3ccc(S(=O)(=O)N4CCOCC4)cc3)cn([C@H]3CC[C@H](O)CC3)c2n1 | 0.78 | 0.12 | 13.8 | 15 | 160 | 8.4 | 70 | 1.4 | 7900 | 
8 | CN1CCN(Cc2ccc(-c3cn([C@H]4CC[C@H](O)CC4)c4nc(NCCC5CC5)ncc34)cc2)CC1 | 2 | 9 | 264 | 60 | 1300 | 78 | 7.2 | 12 | 6500 | 

— ChEMBL document CHEMBL3351548, “UNC2025, a potent and orally bioavailable MER/FLT3 dual inhibitor” (J Med Chem, 2014)
